Calls of active or inactive are those of the source. The calls are words filed in the database; no cut-off is given here.
Columns and labels:
[1] = Octanol-water partition coefficient, log P at pH 7.4; type: physicochemical
Procedure, shortened: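 Thiazole orange-labelled peptides were partitioned between 1-octanol and 10 mM Tris, pH 7.4. LogP is the mean with sd of three trials.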

HeLa [2] = assay: Cytotoxicity against human HeLa cells assessed as dehydrogenase activity after 24 hrs by […]; type: functional; settings: read-out: LC50 (the source's name)
Procedure, shortened: (§1)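 Cells grown in MEM with 10% FBS at 37 °C, 5% CO2 (MCF7 also given 0.01 mg/mL insulin). Unlabeled peptides were applied over a concentration range for 24 h in OPTI-MEM with 2% FBS. Cell death was scored by Sytox Red staining for loss of plasma membrane integrity and by CCK-8 dehydrogenase activity, and LC50 was determined.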

FaDu = assay: Cytotoxicity against human FADU cells assessed as dehydrogenase activity after 24 hrs by […]; type: functional; settings: read-out: LC50 (the source's name); procedure, shortened: as §1
MCF7 = assay: Cytotoxicity against human MCF7 cells assessed as dehydrogenase activity after 24 hrs by […]; type: functional; settings: MCF7, 24 h, read-out: LC50 (the source's name); procedure, shortened: as §1
[3] = Cytotoxicity against human MRC5 cells assessed as dehydrogenase activity after 24 hrs by […]; type: cell-based; settings: read-out: LC50; procedure, shortened: as §1
DU-145 = assay: Cytotoxicity against human DU145 cells assessed as dehydrogenase activity after 24 hrs by […]; type: functional; settings: DU-145, 24 h, read-out: LC50 (the source's name); procedure, shortened: as §1
[4] = Toxicity in human RBC assessed as hemolytic activity after 2 hrs; type: cell-based, Erythrocyte; settings: red blood cells
Procedure, shortened: (§2)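 In the red blood cell lysis assay, percent lysis was normalised to melittin ([…]) as 100% lysis and PBS as 0%. HC50 is the concentration giving 50% hemolysis. The minimal hemolytic concentration is the peptide level giving 10% hemolysis.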

[5] = Toxicity in human RBC assessed as minimum drug level required for 10% hemolysis after 2 hrs; type: cell-based; settings: erythrocyte; procedure, shortened: as §2
[6] = Toxicity in mouse liver mitochondria assessed as minimum drug level required for mitochondrial disruption; settings: in vitro
HeLa [7] = assay: Cytotoxicity against human HeLa cells assessed as swelling and disruption of mitochondria at LC50 of 2.5 uM after 30 mins by fluorescence imaging using DAPI nuclear staining; type: functional, cell-based
HeLa [8] = assay: Cytotoxicity against human HeLa cells assessed as swelling and disruption of mitochondria at LC50 of 2.5 uM after 30 mins by transmission electron microscopy; type: functional, cell-based
HeLa [9] = assay: Cytotoxicity against human HeLa cells assessed as swelling and disruption of mitochondria at LC50 of 2.5 uM after 30 mins by calcein-AM release and quenching assay; type: functional, cell-based
HeLa [10] = assay: Cytotoxicity against human HeLa cells assessed as loss of plasma membrane integrity at LC50 of 2.5 uM by sytox red staining-based flow cytometry; type: functional, cell-based
HeLa [11] = assay: Induction of apoptosis in human HeLa cells assessed as increase in DNA fragmentation at 2.5 uM by TUNEL assay; type: functional, cell-based; settings: TDE = time-dependent effect
Procedure, shortened: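 HeLa cells were treated with 2.5 µM peptide and sampled over time. DNA fragmentation in fixed, washed cells was detected by TUNEL using the APO-BrdU kit per the manufacturer.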

HeLa [12] = assay: Induction of apoptosis in human HeLa cells assessed as caspase 3 activation at 2.5 uM; type: functional, cell-based
Procedure, shortened: (§3)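 After peptide treatment, HeLa cells were trypsinized, pelleted and washed. They were then stained either with FITC anti-activated caspase 3 or with anti-activated caspase 9 plus an anti-goat AlexaFluor 555 secondary. Cells were washed again and read by flow cytometry. Staurosporine-treated cells served as the positive control.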

HeLa [13] = assay: Induction of apoptosis in human HeLa cells assessed as caspase 9 activation at 2.5 uM; type: functional, cell-based; procedure, shortened: as §3
HeLa [14] = assay: Cytotoxicity against human HeLa cells assessed as loss of mitochondrial membrane integrity at LC50 of 2.5 uM by flow cytometry
[15] = Cytotoxicity against human KS1767 cells assessed as dehydrogenase activity after 48 hrs by […]; type: functional; settings: KS1767, 48 h, read-out: LC50 (the source's name)
Procedure, shortened: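 KS1767 cells were kept in DMEM with 10% FBS. Integrin-homing (CNGRC) peptide conjugates were incubated over a concentration range for 48 h in OPTI-MEM with 2% FBS. Death was read by Sytox Red viability staining and CCK-8 dehydrogenase activity, and LC50 was determined.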

MDA-MB-231 [16] = assay: Cytotoxicity against human MDA-MB-231 cells assessed as dehydrogenase activity after 48 hrs by […]; type: functional; settings: MDA-MB-231, 48 h, read-out: LC50 (the source's name)
MDA-MB-231 [17] = assay: Specificity index, ratio of LC50 for human MDA-MB-231 cells to LC50 for human KS1767 cells; type: functional

Row | Structure (SMILES) | logD [1] | CC50 (HeLa [2]) [µM] | CC50 (FaDu) [µM] | CC50 (MCF7) [µM] | CC50 at 24 h [3] [µM] | CC50 (DU-145) [µM] | HC50 at 2 h [4] [µM] | Activity [5] [µM] | Activity [6] [µM] | other results
1 | CC(C)C[C@@H](NC(=O)[C@H](N)CCCCN)C(=O)N[C@H](C)C(=O)N[C@H](CCCCN)C(=O)N[C@H](CC(C)C)C(=O)N[C@H](C)C(=O)N[C@H](CCCCN)C(=O)N[C@H](CCCCN)C(=O)N[C@H](CC(C)C)C(=O)N[C@H](C)C(=O)N[C@H](CCCCN)C(=O)N[C@H](CC(C)C)C(=O)N[C@H](C)C(=O)N[C@H](CCCCN)C(=O)O | -2.3 | 350 | > 200 | > 300 | > 200 | > 300 | > 100 | > 100 | 200 | –
2 | C[C@@H](NC(=O)[C@@H](CC1CCCCC1)NC(=O)[C@H](N)CCCCN)C(=O)N[C@H](CCCCN)C(=O)N[C@H](CC1CCCCC1)C(=O)N[C@H](C)C(=O)N[C@H](CCCCN)C(=O)N[C@H](CCCCN)C(=O)N[C@H](CC1CCCCC1)C(=O)N[C@H](C)C(=O)N[C@H](CCCCN)C(=O)N[C@H](CC1CCCCC1)C(=O)N[C@H](C)C(=O)N[C@H](CCCCN)C(=O)O | -1.73 | 2.3 | 3.3 | 2 | 5.8 | 2 | > 42 | 9 | 1.3 | Activity (HeLa [7]): Active; Activity (HeLa [8]): Active; Activity (HeLa [9]): Active; Activity (HeLa [10]): Active; Activity (HeLa [11]): tde; Activity (HeLa [12]): Active; Activity (HeLa [13]): Active; Activity (HeLa [14]): Active
3 | CC(NC(=O)C(CC1CCCCC1)NC(=O)C(N)CCCCN)C(=O)NC(CCCCN)C(=O)NC(CC1CCCCC1)C(=O)NC(C)C(=O)NC(CCCCN)C(=O)NC(CCCCN)C(=O)NC(CC1CCCCC1)C(=O)NC(C)C(=O)NC(CCCCN)C(=O)NC(CC1CCCCC1)C(=O)NC(C)C(=O)NC(CCCCN)C(=O)O (racemic) | – | 6.5 | – | – | – | – | > 100 | > 100 | 6.3 | –
4 | CC(C)C[C@@H](NC(=O)[C@@H](CCCCN)NC(=O)[C@H](CS)NC(=O)[C@H](CCCNC(=N)N)NC(=O)CNC(=O)[C@H](CC(N)=O)NC(=O)[C@@H](N)CS)C(=O)N[C@H](C)C(=O)N[C@H](CCCCN)C(=O)N[C@H](CC(C)C)C(=O)N[C@H](C)C(=O)N[C@H](CCCCN)C(=O)N[C@H](CCCCN)C(=O)N[C@H](CC(C)C)C(=O)N[C@H](C)C(=O)N[C@H](CCCCN)C(=O)N[C@H](CC(C)C)C(=O)N[C@H](C)C(=O)N[C@H](CCCCN)C(=O)O | – | – | – | – | – | – | – | – | – | CC50 [15]: 63 µM; CC50 (MDA-MB-231 [16]): 144 µM; Ratio (MDA-MB-231 [17]): 2.3
5 | C[C@@H](NC(=O)[C@@H](Cc1ccccc1)NC(=O)[C@H](N)CCCCN)C(=O)N[C@H](CCCCN)C(=O)N[C@H](Cc1ccccc1)C(=O)N[C@H](C)C(=O)N[C@H](CCCCN)C(=O)N[C@H](CCCCN)C(=O)N[C@H](Cc1ccccc1)C(=O)N[C@H](C)C(=O)N[C@H](CCCCN)C(=O)N[C@H](Cc1ccccc1)C(=O)N[C@H](C)C(=O)N[C@H](CCCCN)C(=O)O | -2.52 | – | – | – | – | – | – | – | – | –
6 | C[C@@H](NC(=O)[C@@H](CC1CCCCC1)NC(=O)[C@@H](CCCCN)NC(=O)[C@H](CS)NC(=O)[C@H](CCCNC(=N)N)NC(=O)CNC(=O)[C@H](CC(N)=O)NC(=O)[C@@H](N)CS)C(=O)N[C@H](CCCCN)C(=O)N[C@H](CC1CCCCC1)C(=O)N[C@H](C)C(=O)N[C@H](CCCCN)C(=O)N[C@H](CCCCN)C(=O)N[C@H](CC1CCCCC1)C(=O)N[C@H](C)C(=O)N[C@H](CCCCN)C(=O)N[C@H](CC1CCCCC1)C(=O)N[C@H](C)C(=O)N[C@H](CCCCN)C(=O)O | – | – | – | – | – | – | – | – | – | CC50 [15]: 7 µM; CC50 (MDA-MB-231 [16]): 17 µM; Ratio (MDA-MB-231 [17]): 2.7
7 | CCCCCC[C@@H](NC(=O)[C@H](N)CCCCN)C(=O)N[C@H](C)C(=O)N[C@H](CCCCN)C(=O)N[C@H](CCCCCC)C(=O)N[C@H](C)C(=O)N[C@H](CCCCN)C(=O)N[C@H](CCCCN)C(=O)N[C@H](CCCCCC)C(=O)N[C@H](C)C(=O)N[C@H](CCCCN)C(=O)N[C@H](CCCCCC)C(=O)N[C@H](C)C(=O)N[C@H](CCCCN)C(=O)O | – | 2.5 | 2.8 | 2.2 | 2.8 | 2 | 31 | 8 | 2.5 | –
8 | CCCCCCC(NC(=O)C(N)CCCCN)C(=O)NC(C)C(=O)NC(CCCCN)C(=O)NC(CCCCCC)C(=O)NC(C)C(=O)NC(CCCCN)C(=O)NC(CCCCN)C(=O)NC(CCCCCC)C(=O)NC(C)C(=O)NC(CCCCN)C(=O)NC(CCCCCC)C(=O)NC(C)C(=O)NC(CCCCN)C(=O)O (racemic) | – | 3.7 | – | – | – | – | > 100 | > 100 | 3.1 | –
9 | CC(C)CC(NC(=O)C(N)CCCCN)C(=O)NC(C)C(=O)NC(CCCCN)C(=O)NC(CC(C)C)C(=O)NC(C)C(=O)NC(CCCCN)C(=O)NC(CCCCN)C(=O)NC(CC(C)C)C(=O)NC(C)C(=O)NC(CCCCN)C(=O)NC(CC(C)C)C(=O)NC(C)C(=O)NC(CCCCN)C(=O)O (racemic) | – | 160 | – | – | – | – | > 100 | > 100 | 200 | –
